Screens deposited in PubChem BioAssay by several laboratories.
L major viab – reduces viability of Leishmania major promastigotes; resazurin fluorescence viability; inhibition, % at 10 µM; actives 9% (n = 200,000); AID 1063; in the data active means inhibition above about 50%;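 further: promastigotes grown with compound for 44 hours at 28 °C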
TNAP act hi DEA – activators of human TNAP at high phosphate acceptor concentration; P05186; purified TNAP, CDP-star luminescence, 1 M DEA, 30 min; hits give high values; 0 = EDTA background, 1 = DMSO-only activity; activation factor at 20 µM; 200,000 tested, under 10 active; AID 1136;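 active means activation factor at least 2 at 20 µM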
Target sequence (P05186 whole entry, looked up): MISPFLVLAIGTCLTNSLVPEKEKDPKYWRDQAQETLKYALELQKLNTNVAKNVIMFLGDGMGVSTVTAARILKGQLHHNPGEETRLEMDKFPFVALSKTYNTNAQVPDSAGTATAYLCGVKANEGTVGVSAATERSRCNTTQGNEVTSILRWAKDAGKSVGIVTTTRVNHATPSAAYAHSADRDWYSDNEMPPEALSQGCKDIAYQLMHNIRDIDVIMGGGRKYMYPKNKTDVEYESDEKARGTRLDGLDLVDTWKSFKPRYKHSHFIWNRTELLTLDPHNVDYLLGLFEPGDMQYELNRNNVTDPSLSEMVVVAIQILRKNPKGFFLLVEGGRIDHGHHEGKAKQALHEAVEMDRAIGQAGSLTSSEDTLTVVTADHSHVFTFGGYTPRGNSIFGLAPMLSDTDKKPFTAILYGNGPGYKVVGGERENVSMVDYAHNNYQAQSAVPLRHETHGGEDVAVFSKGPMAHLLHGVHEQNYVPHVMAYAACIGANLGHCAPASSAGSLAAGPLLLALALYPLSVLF
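Dosing: 20 µM single point. System: human TNAP. Amount: TNAP 1/800 final. Incubation: 30 min, room temperature. Read-out: TNAP activation factor scaled between EDTA and DMSO control wells. Signal: luminescence from CDP-star hydrolysis. Medium: 1 M DEA, pH 9.8, Mg2+, Zn2+. Control set: EDTA negative control, DMSO positive control.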
TNAP inh hiacc – TNAP (human) inhibition, high acceptor. P05186. purified TNAP, CDP-star luminescence, 1 M DEA. inhibition, % at 20 µM. actives 0.03% (n = 200,000);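 active means over 50% inhibition of tissue-nonspecific alkaline phosphatase at 20 µM in the single-dose screen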;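 further: plate controls were DMSO wells for no effect and EDTA-quenched wells as full inhibition for full effect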
TNAP inh no acc – blocks human TNAP activity with no phosphate acceptor present; P05186; purified TNAP, CDP-star luminescence, 30 min; inhibition, % at 20 µM; actives 0.26% (n = 200,000);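 active means tissue-nonspecific alkaline phosphatase inhibition above about 50% at 20 µM in the single-dose screen, limit read from the data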;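 further: 0% = DMSO negative control and 100% = EDTA positive control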
bCat KO growth – beta-catenin-lacking colon tumor cell growth suppression; HCT116 beta-catenin knockout viability, CellTiter-Glo, 60 h; hits give low values; viability, % at 10 µM; actives 1.5% (n = 140,000); AID 818;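 active means viability at or under a set limit, the compound median less 4 SD, cut at about 6% in these data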;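 further: 0% = Hyamine 1622 control at 20 µM and 100% = untreated cell control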
PTEN del growth – PTEN-deleted cell growth suppression; HCT116 PTEN-null viability, CellTiter-Glo, 60 h; hits give low values; viability, % at 10 µM; actives 1.2% (n = 140,000);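 active means viability at or below a set limit, 4 SD under the median of all tested compounds, cut at about 3.7% in these data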;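 further: PTEN knockout HCT116 line with beta catenin targeted HCT116 as companion control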
Numbers without * were called inactive; nt = not tested or not shown. Sampled rows, rich in hits. Any-hit rate of the full collection: about 9.6%.

SMILES	L major viab	TNAP act hi DEA	TNAP inh hiacc	TNAP inh no acc	bCat KO growth	PTEN del growth
CCOc1ccccc1NC(=O)COC(=O)CNS(=O)(=O)c1ccc(C)cc1	47	1	1	-6	83	99
CCOC(=O)c1cnc(SC2CCc3ccccc3C2=O)nc1N (stereo unspecified)	-10	1.1	-7	-7	106	76
CCOC(=O)N1CCC(N2CCN(S(=O)(=O)c3ccc4ccccc4c3)CC2)CC1	98*	1	-4	0	78	80
COCCCNC(=S)N1CCN(c2ccccc2)CC1	-2	1	0	-7	nt	nt
O=C(c1ccco1)N1CCN(C(=O)c2ccc(COc3ccc4c(c3)CCC4)o2)CC1	83*	1	-5	-7	56	52
CCOC(=O)c1cc2c(C)n(-c3ccc(OCC)cc3)c(C)c2cc(C(=O)OCC)c1=O	-4	1	-2	-10	92	93
CS(=O)c1nc(-c2ccc(Br)cc2)cc(-c2ccccc2)c1C#N (stereo unspecified)	100*	1.1	-15	-7	1.8*	1.8*
CCOC(=O)/C(=C/C=C1\Sc2cc(OCC)c(OCC)cc2N1CC)C(C)=O	68*	0.6	39	41	nt	nt
C=CCNC(=O)NC(=O)COC(=O)/C(C#N)=C/c1ccc(OC)cc1	-1	1	-4	-12	nt	nt
O=c1cc(-c2c(F)c(F)c(F)c(F)c2F)oc2ccccc12	16	1.1	-6	-22	2.2*	nt
COc1ccccc1N1CCN(C(=O)CSc2nnc3c4ccccc4nc(Cc4ccccc4)n23)CC1	20	1	-5	-12	57	58
CN1CCCN(Cc2nc(-c3ccc(Cl)cc3)no2)CC1	93*	1.1	-9	-10	nt	nt
COc1ccccc1-c1nnc(SC(C(=O)c2c[nH]c3ccccc23)c2ccccc2)n1C (stereo unspecified)	8	1	-1	-2	50	41
C=C(C)CNC(=S)N/N=C1\CCCCc2ccccc21	99*	1	3	-16	89	87
O=C(Nc1ccc(O)c(-c2nc3ccccc3s2)c1)c1cc(=O)c2ccccc2o1	44	0.9	9	2	31	22
COc1ccc2c(C)cc(SCC(=O)N3CCOCC3)nc2c1	-2	1	-4	-18	87	95
Fc1ccc(NC(=S)N2CCCC2)cc1Cl	95*	1.1	-6	-7	91	96
CC1=NC(Nc2nc(C)c3ccccc3n2)=NC(C)(C)C1	98*	1.1	-6	0	107	109
OCCN1CN=C(Nc2nc3ccccc3o2)NC1	-3	1.1	-5	-12	99	99
COC(=O)c1cc(-c2ccc(Cl)cc2)n[nH]1	-6	1.1	-6	87*	nt	nt
Cc1ccc(NC(=O)c2ccccc2-c2ccc(C(F)(F)F)cc2)cc1S(=O)(=O)N1CCOCC1	93*	1	0	-3	67	62
O=C(Nc1ccccc1)Nc1ccc(Cl)c([N+](=O)[O-])c1	53*	0.9	13	-4	23	22
S=C(c1cn(CCOc2cccc3ccccc23)c2ccccc12)N1CCCC1	95*	1	-2	-10	12	11
O=C(CN1C(=O)C2C3C=CC(C3)C2C1=O)Nc1ccc(S(=O)(=O)N2CCCCC2)cc1 (stereo unspecified)	2	1	-1	-3	95	91
Cc1ccc(C(C(=O)NC(C)(C)C)N(CC2CCCO2)C(=O)Cn2nnc(-c3ccc(C)o3)n2)cc1 (stereo unspecified)	54*	1	2	-6	88	95
SMILES	L major viab	TNAP act hi DEA	TNAP inh hiacc	TNAP inh no acc	bCat KO growth	PTEN del growth
CCOC(=O)C(C(C)=O)c1c(Br)c(O)c(O)c2c(C(=O)c3ccc(C)cc3)coc12 (stereo unspecified)	-5	1	2	13	1.3*	1.7*
COc1ccc(C(=O)NCCN2CCOCC2)cc1OC	2	1	-4	-13	99	99
COc1ccc(/C=N/NC(=O)CC(=O)NC2CCCCC2)cc1	4	1.1	-7	2	nt	nt
O=C(OC(c1ccccc1)c1nccc2ccccc12)c1cc([N+](=O)[O-])cc([N+](=O)[O-])c1 (stereo unspecified)	98*	1	4	-6	89	73
CCOC(=O)C1=C(C)C2C3C(=O)N(c4ccccc4C)C(=O)C3C1(C)C1C(=O)N(c3ccccc3C)C(=O)C21 (stereo unspecified)	56*	1	-2	-4	97	100
O=C(/C=C(\c1ccccc1)n1cncn1)c1ccccc1	7	1	2	-4	79	91
CC1CCC(C(C)C)C(OCC(O)CN2CCCC(C)C2)C1 (stereo unspecified)	92*	1.1	-7	-21	nt	nt
O=C(CS(=O)(=O)c1ccccc1)Nc1ccc(Br)cn1	-1	1	2	-1	91	102
COc1ccc(OC)c(N=c2oc3cc(O)ccc3cc2C(N)=O)c1	9	0.9	6	3	78	84
Cc1cn([C@H]2C[C@H](N=[N+]=[N-])[C@@H](CO)O2)c(=O)[nH]c1=O	-3	1	-2	-10	83	87
